Compound activity as filed in PubChem BioAssay.
In the library only some 1.5% were active in any assay of this set; here they are far more common.
OXTR agonist – human OXTR agonists, primary screen, fluorescence, CHO-OTR cells, Fluo-8 calcium; Oxytocin receptor (Homo sapiens), P30559; Fluo-8 calcium fluorescence; normalized: DMSO 0%, oxytocin 100%; activation, % at 3 µM; actives 0.32% (n = 320,000);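 active means activation above the mean of all tested compounds plus 3 SD, cutoff set per screening run, cut at about 20% in these data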;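 further: peak over basal fluorescence ratio from a 100 s FLIPR kinetic read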
M4 ag – human M4 muscarinic receptor agonists, primary screen, CHO-K1 cells, Fluo-8 calcium fluorescence | AID 624127, 2012 | CHO-K1 hM4/Gqi5; vehicle 0%, full acetylcholine response 100% | activation, % at 3 µM | Muscarinic acetylcholine receptor M4 (Homo sapiens), P08173 | actives 0.14% (n = 360,000);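 active means activation above the run mean over all test wells plus 3 SD, cut at about 32% in these data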;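 further: peak over basal fluorescence ratio per well then scaled between controls; 0% = DMSO wells and 100% = acetylcholine at EC100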
Target sequence (P08173 whole entry, looked up): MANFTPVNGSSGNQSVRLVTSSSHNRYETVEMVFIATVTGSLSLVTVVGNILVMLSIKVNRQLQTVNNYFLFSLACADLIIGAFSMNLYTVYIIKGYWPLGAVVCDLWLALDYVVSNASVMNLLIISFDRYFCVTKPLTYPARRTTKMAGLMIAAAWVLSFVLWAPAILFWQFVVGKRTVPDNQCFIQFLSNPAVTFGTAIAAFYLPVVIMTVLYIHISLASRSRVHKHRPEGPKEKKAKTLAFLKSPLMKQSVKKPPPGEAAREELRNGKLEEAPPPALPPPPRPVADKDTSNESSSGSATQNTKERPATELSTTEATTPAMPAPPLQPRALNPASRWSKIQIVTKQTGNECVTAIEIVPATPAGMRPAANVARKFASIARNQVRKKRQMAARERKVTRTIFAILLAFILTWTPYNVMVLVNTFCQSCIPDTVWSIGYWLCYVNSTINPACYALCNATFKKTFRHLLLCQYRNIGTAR
OXTR potentiate – human OXTR potentiators, primary screen, fluorescence, CHO-OTR cells, Fluo-8 calcium | actives 0.061% (n = 320,000) | Fluo-8 calcium fluorescence, potentiator mode; 0% = oxytocin EC15, 100% = EC100 | Oxytocin receptor (Homo sapiens), P30559 | AID 2445, 2010 | activation, % at 3 µM;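 active means activation above that plate's cutoff, the mean activation of tested compounds plus 3 SD, cut at about 6.6% in these data, passing the limit was not always enough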;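 further: 100% uses oxytocin at 75 nM as the full agonist control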
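Replication – single well per compound, singlicate · Assay system – CHO cell line stably expressing human OTR · Timing – 6 min pre-incubation, 100 s read · Measure – normalized max/min fluorescence ratio, % activation · Doses – 3.0 µM, one dose · Detection – Fluo-8 calcium dye fluorescence · Probe or stimulus – oxytocin near EC15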
V1R ag counter – agonists of human V1a receptor, primary screen, counter-screen for OXTR agonist project, fluorescence, CHO-V1R cells; Fluo-8 calcium fluorescence, agonist mode; 0% DMSO, 100% 3 nM vasopressin; activation, % at 3 µM; actives 0.25% (n = 320,000);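 active means activation above the mean activation of all tested compounds plus 3 SD, per screening run, cut at about 20% in these data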;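 further: signal is peak over basal fluorescence ratio across a 100 second FLIPR read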
CHRM4 antagonist – human M4 muscarinic receptor antagonists, primary screen, CHO cells, Fluo-8 calcium fluorescence. inhibition, % at 3 µM. CHO-hM4 cells, ACh EC80. AID 624125, 2012. Muscarinic acetylcholine receptor M4 (Homo sapiens), P08173. actives 0.73% (n = 360,000);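 active means inhibition above its plate's cutoff, the mean inhibition of sample wells plus 3 SD, cut at about 27% in these data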;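 further: 0% = acetylcholine EC80 with DMSO and 100% = DMSO without agonist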
CHRM4 PAM – human M4 muscarinic receptor positive allosteric modulators, primary screen, CHO-K1 cells, Fluo-8 calcium fluorescence. CHO-K1 hM4/Gqi5, ACh EC20; 0% = ACh EC20, 100% = maximal ACh. Muscarinic acetylcholine receptor M4 (Homo sapiens), P08173. activation, % at 3 µM. actives 0.4% (n = 360,000);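 active means activation above its plate's cutoff, the mean activation of sample wells plus 3 SD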
Numbers without * were called inactive; nt = no result given.

SMILES	OXTR agonist	M4 ag	OXTR potentiate	V1R ag counter	CHRM4 antagonist	CHRM4 PAM
c1cnc2c(C3NCCc4c3[nH]c3ccccc43)cccc2c1 (stereo unspecified)	4	3	-3	2	38*	-14
NS(=O)(=O)c1ccc(Nc2nc(-c3ccc4ccccc4c3)cs2)cc1	3	7	-10	0	37*	6
CC1(c2ccc(OC(F)F)cc2)NC(=O)N(CC(=O)c2ccc3c(c2)OCO3)C1=O (stereo unspecified)	41*	40*	-22	39*	-8	-8
O=[N+]([O-])c1ccc(NN=Cc2cccc(O)c2)nc1	nt	11	nt	nt	-10	-2
O=C(c1ccc(OC2CCN(CCCc3ccccc3)CC2)cc1)N1CCCC1	1	2	-5	0	30*	-15
CC1CCC2(CC1)NC(=O)N(NC(=O)c1cc3ccccc3o1)C2=O (stereo unspecified)	1	1	2	1	-4	8
Cc1ccc2nc(-c3cccc(-c4cccc(Cl)c4)c3)c(NCc3ccccc3)n2c1	-2	7	-11	0	28*	-10
O=C(O)COc1ccccc1/C=N/NC(=O)c1cc2ccccc2cc1O	1	0	1	2	11	-3
COc1ccc(C(C)(O)c2nc(-c3ccc(OC)c(OC)c3)cs2)cc1 (stereo unspecified)	nt	1	nt	nt	-17	25*
O=C(/C(=C\c1ccccc1)c1nc2ccccc2[nH]1)c1ccc(Cl)cc1	-2	2	-11	1	-13	0
CCCCNC(=O)c1ccc(CS(=O)(=O)c2ccc(OC)cc2)o1	-1	2	-7	2	-26	-2
CCC(C)(C)c1ccc(OCCCC[n+]2ccc(C)cc2)c(C(C)(C)CC)c1	2	nt	-13	8	nt	nt
CC(C)C[C@H]1CNC(=S)N1CC1CCN(CCCC2CCCCC2)CC1	nt	1	nt	nt	55*	-15
Cn1nnnc1SCC(=O)N1CCOCC1	0	0	-8	2	0	1
O=C1NC[C@@H](c2ccccc2)OC(=O)[C@H](Cc2ccc(F)cc2)C/C=C\C[C@H]1CC(=O)N(CCO)Cc1ccccc1	-1	29	3	1	3	-8
COc1ccc(C(=O)COC(=O)C(CCSC)NS(=O)(=O)c2ccc(Cl)cc2)cc1 (stereo unspecified)	5	19	-10	6	27*	-23
COCCNC(=O)CCC1CCN(Cc2ccc(-c3ccccc3)cc2)CC1	0	1	2	1	57*	-16
COc1cccc(-c2ncc3ccccc3c2COC(=O)c2cccc(Br)c2)c1	-1	3	-4	0	-4	3
CCOC(=O)c1c(NC(=O)CN2C(=O)NC(C)(c3ccc(OC(F)F)cc3)C2=O)sc(C)c1C (stereo unspecified)	27*	18	-11	20*	18	6
CSc1ncccc1C(=O)N1CCN(S(=O)(=O)c2ccc(C)cc2)CC1	4	3	-8	2	17	-8
CCCOc1cc(N(CC)CC)ccc1/C=C(/C#N)c1nc2ccc(C)cc2[nH]1	33*	31	-14	27*	45*	-33
CCOC(=O)c1c(NC(=O)c2ccco2)sc2c1CCCCC2	0	-2	-4	0	-1	4
Cc1ccc(-n2ncc3c(=O)n(-c4ccc(C)c(C)c4)c(C)nc32)cc1	1	3	-8	2	-13	4
CCOC(=O)C=C1CCN(c2ncc(C(F)(F)F)cc2Cl)CC1	2	0	5	0	-4	-3
CCOc1ccc(NS(=O)(=O)c2cc(OCC(N)=O)c(C)cc2Cl)cc1	0	2	-8	4	4	27*
c1ccc(Nc2ccc3c4c(cccc24)CC3)cc1	1	27	-3	4	33*	-19
